Laboratory results: ChEMBL document CHEMBL1127676, “Structure-activity relationships in a series of 5-[(2,5-dihydroxybenzyl)amino]salicylate inhibitors of EGF-receptor-associated tyrosine kinase: importance of additional hydrophobic aromatic interactions” (J Med Chem, 1994)

Key:
[1] = target: T1, Epidermal growth factor receptor (Homo sapiens, UniProt P00533); assay: Inhibitory potency against protein tyrosine kinase activity associated with EGFR was evaluated using ER 22 cell membrane
[2] = target: T1, Epidermal growth factor receptor; assay: Inhibition of EGFR(epidermal growth factor receptor) autophosphorylation in ER22 cell membranes
[3] = Inhibition of PKA(protein kinase-A)
[4] = target: Protein kinase C (PKC); assay: Inhibition of rat PKC(protein kinase-C); assay type: protein assay
In short: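 PKC partially purified from rat brain by DEAE-cellulose chromatography and assayed in vitro with a commercial PKC assay kit; inhibitors tested for inhibition of the kinase activity.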

[5] = target: T1, Epidermal growth factor receptor; conditions: ER 22; 10 uM
[6] = target: T1, Epidermal growth factor receptor; conditions: 20 uM
[7] = target: T1, Epidermal growth factor receptor; conditions: 5 uM
[8] = target: T1, Epidermal growth factor receptor; conditions: ER 22; 10 uM; remark: listed apart in the source
[9] = target: T1, Epidermal growth factor receptor; conditions: ER 22; 100 uM
[10] = target: T1, Epidermal growth factor receptor; conditions: ER 22; 10 uM; remark: listed apart in the source
[11] = target: T1, Epidermal growth factor receptor; conditions: ER 22; 10 uM; remark: listed apart in the source

T1 sequence (P00533 whole entry): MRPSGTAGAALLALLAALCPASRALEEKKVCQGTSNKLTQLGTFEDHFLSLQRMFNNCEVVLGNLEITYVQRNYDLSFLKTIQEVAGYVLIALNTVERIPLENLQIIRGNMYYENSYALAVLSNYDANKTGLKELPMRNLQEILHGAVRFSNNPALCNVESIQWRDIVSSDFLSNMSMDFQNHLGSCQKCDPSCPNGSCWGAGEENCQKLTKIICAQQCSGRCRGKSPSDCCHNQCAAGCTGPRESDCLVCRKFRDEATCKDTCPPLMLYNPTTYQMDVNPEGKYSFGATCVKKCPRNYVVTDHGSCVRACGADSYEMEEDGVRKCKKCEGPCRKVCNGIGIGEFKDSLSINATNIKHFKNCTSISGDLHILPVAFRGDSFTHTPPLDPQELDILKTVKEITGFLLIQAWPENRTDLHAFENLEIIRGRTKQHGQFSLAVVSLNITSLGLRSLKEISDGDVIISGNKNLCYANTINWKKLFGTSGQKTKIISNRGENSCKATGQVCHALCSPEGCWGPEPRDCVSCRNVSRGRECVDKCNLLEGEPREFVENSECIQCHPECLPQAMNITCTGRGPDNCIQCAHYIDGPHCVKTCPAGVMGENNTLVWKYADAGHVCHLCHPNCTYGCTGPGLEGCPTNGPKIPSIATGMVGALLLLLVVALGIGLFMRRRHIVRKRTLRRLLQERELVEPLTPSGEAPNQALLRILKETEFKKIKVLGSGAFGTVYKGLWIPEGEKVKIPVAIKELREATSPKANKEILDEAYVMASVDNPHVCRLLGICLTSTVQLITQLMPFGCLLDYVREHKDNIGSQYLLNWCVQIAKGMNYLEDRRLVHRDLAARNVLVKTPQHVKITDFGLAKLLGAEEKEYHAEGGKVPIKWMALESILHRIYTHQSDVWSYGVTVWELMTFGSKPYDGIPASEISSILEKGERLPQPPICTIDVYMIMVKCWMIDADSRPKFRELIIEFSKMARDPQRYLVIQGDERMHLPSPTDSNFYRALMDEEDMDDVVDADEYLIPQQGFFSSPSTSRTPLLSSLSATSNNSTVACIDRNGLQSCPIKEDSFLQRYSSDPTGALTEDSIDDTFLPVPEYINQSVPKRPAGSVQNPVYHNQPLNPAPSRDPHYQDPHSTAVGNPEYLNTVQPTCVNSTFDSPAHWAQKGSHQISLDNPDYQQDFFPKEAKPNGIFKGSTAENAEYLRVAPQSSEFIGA

Structure (SMILES) | IC50 [1] [µM] | also measured
CCOC(=O)c1cc(/N=C/c2cc(O)ccc2O)ccc1O | 50 | –
CC(C)c1ccc(COC(=O)c2cc(NCc3cc(O)ccc3O)ccc2O)cc1 | 1 | –
CCCCCCCCCCCCCCCCOC(=O)c1cc(NCc2cc(O)ccc2O)ccc1O | > 5 | –
O=C(OCCCc1ccccc1)c1cc(NCc2cc(O)ccc2O)ccc1O | 0.03 | IC50 [2]: 0.7 µM; IC50 [3]: 11 µM; IC50 [4]: > 20 µM
O=C(Cc1cc(/N=C/c2cc(O)ccc2O)ccc1O)NOCc1ccccc1 | 50 | –
O=P(O)(O)Cc1cc(NCc2cc(O)ccc2O)ccc1O | 3 | –
CC(CCOC(=O)c1cc(NCc2cc(O)ccc2O)ccc1O)c1ccccc1 (centres undefined) | 0.4 | –
CC(COC(=O)c1cc(NCc2cc(O)ccc2O)ccc1O)Cc1ccccc1 (centres undefined) | 0.36 | –
O=C(Oc1cccc(O)c1)c1cc(NCc2cc(O)ccc2O)ccc1O | 0.09 | –
O=C(O)Cc1cc(NCc2cc(O)ccc2O)ccc1O | 6 | –
CC(C)(C)ONC(=O)c1cc(/N=C/c2cc(O)ccc2O)ccc1O | – | inhibition [5]: 20%
O=C(Oc1ccccc1)c1cc(NCc2cc(O)ccc2O)ccc1O | 0.07 | –
CCOP(=O)(Cc1cc(/N=C/c2cc(O)ccc2O)ccc1O)OCC | > 100 | –
CC(C)(C)ONC(=O)Cc1cc(/N=C/c2cc(O)ccc2O)ccc1O | 31 | –
O=C(O)Cc1cc(/N=C/c2cc(O)ccc2O)ccc1O | 35 | –
CCOP(=O)(Cc1cc(NCc2cc(O)ccc2O)ccc1O)OCC | 4 | –
O=C(OCC1CCCCC1)c1cc(NCc2cc(O)ccc2O)ccc1O | 1.2 | –
CCOC(=O)Cc1cc(/N=C/c2cc(O)ccc2O)ccc1O | 100 | –
CC(CCOC(=O)c1cc(/N=C/c2cc(O)ccc2O)ccc1O)CC(C)(C)C (centres undefined) | – | inhibition [5]: 20%
O=C(OCCc1ccccc1)c1cc(NCc2cc(O)ccc2O)ccc1O | 0.13 | IC50 [2]: 0.2 µM; IC50 [3]: 4 µM
CC(CCOC(=O)c1cc(NCc2cc(O)ccc2O)ccc1O)CC(C)(C)C (centres undefined) | > 1 | –
CC(C)(C)ONC(=O)c1cc(NCc2cc(O)ccc2O)ccc1O | 0.1 | inhibition [6]: 35%
O=C(NO)c1cc(NCc2cc(O)ccc2O)ccc1O | 0.4 | –
CC(C)(C)CCOC(=O)c1cc(NCc2cc(O)ccc2O)ccc1O | 0.7 | –
O=C(Cc1cc(NCc2cc(O)ccc2O)ccc1O)NOCc1ccccc1 | 1 | –
CC(C)(C)OC(=O)c1cc(/N=C/c2cc(O)ccc2O)ccc1O | – | inhibition [5]: 15%
CC(C)(C)OC(=O)c1cc(NCc2cc(O)ccc2O)ccc1O | 1 | –

Structure (SMILES) | IC50 [1] [µM] | also measured
O=C(NOCc1ccccc1)c1cc(/N=C/c2cc(O)ccc2O)ccc1O | – | inhibition [7]: 43%; inhibition [8]: 8%
O=C(Oc1ccc(-c2ccccc2)cc1)c1cc(NCc2cc(O)ccc2O)ccc1O | 5 | –
Cc1cc(C)cc(COC(=O)c2cc(NCc3cc(O)ccc3O)ccc2O)c1 | 3 | –
CC(C)(C)ONC(=O)Cc1cc(NCc2cc(O)ccc2O)ccc1O | 5 | –
O=C(O)c1cc(/N=C/c2cc(O)ccc2O)ccc1O | 5 | –
CCOC(=O)Cc1cc(NCc2cc(O)ccc2O)ccc1O | 7 | –
CONC(=O)c1cc(NCc2cc(O)ccc2O)ccc1O | 0.3 | –
O=C(Oc1cccc2ccccc12)c1cc(NCc2cc(O)ccc2O)ccc1O | 0.11 | –
COC(=O)Cc1cc(/N=C/c2cc(O)ccc2O)ccc1O | 100 | –
CCOC(=O)c1cc(NCc2cc(O)ccc2O)ccc1O | 0.4 | –
O=C(OCCC12C[C@H]3C[C@@H](C1)C[C@@H](C2)C3)c1cc(NCc2cc(O)ccc2O)ccc1O | > 5 | –
CC(C)CCCC(C)CCOC(=O)c1cc(NCc2cc(O)ccc2O)ccc1O (centres undefined) | 7 | IC50 [2]: 25 µM; IC50 [3]: 10 µM
COC(=O)Cc1cc(NCc2cc(O)ccc2O)ccc1O | 3 | –
COC(=O)c1cc(/N=C/c2cc(O)ccc2O)ccc1O | – | inhibition [9]: 56%
O=C(OCCCCc1ccccc1)c1cc(NCc2cc(O)ccc2O)ccc1O | 0.4 | –
O=C(O)c1cc(NCc2cc(O)ccc2O)ccc1O [LAVENDUSTIN C] | – | IC50 [3]: > 100 µM; IC50 [4]: > 100 µM
O=C(NOCc1ccccc1)c1cc(NCc2cc(O)ccc2O)ccc1O | 0.05 | –
CONC(=O)c1cc(/N=C/c2cc(O)ccc2O)ccc1O | 27 | –
O=C(OC/C=C/c1ccccc1)c1cc(NCc2cc(O)ccc2O)ccc1O | 1.3 | –
CC(C)CCCC(C)CCOC(=O)c1cc(/N=C/c2cc(O)ccc2O)ccc1O (centres undefined) | – | inhibition [10]: 20%
CC(COC(=O)c1cc(NCc2cc(O)ccc2O)ccc1O)CC(C)(C)C (centres undefined) | ~4 | IC50 [2]: 8 µM; IC50 [3]: 10 µM; IC50 [4]: 300 µM
COC(=O)c1cc(NCc2cc(O)ccc2O)ccc1O | 0.6 | IC50 [2]: 1 µM; IC50 [3]: 150 µM; IC50 [4]: 400 µM
CC(COC(=O)c1cc(/N=C/c2cc(O)ccc2O)ccc1O)CC(C)(C)C (centres undefined) | > 10 | –
O=C(OCc1ccccc1)c1cc(NCc2cc(O)ccc2O)ccc1O | 0.08 | –
O=C(Oc1ccc2ccccc2c1)c1cc(NCc2cc(O)ccc2O)ccc1O | 0.09 | –
CC(C)(C)CCOC(=O)c1cc(/N=C/c2cc(O)ccc2O)ccc1O | – | inhibition [11]: 10%
